Laboratory results taken from ChEMBL document CHEMBL3525985, “Regiospecificity and stereospecificity of human UDP-glucuronosyltransferases in the glucuronidation of estriol, 16-epiestriol, 17-epiestriol, and 13-epiestradiol” (Drug Metab Dispos, 2013).

Legend:
Assay type in all cases: ADME
[1] = target: T1, UDP-glucuronosyltransferase 1A8 (Homo sapiens, UniProt Q9HAW9); assay: Drug metabolism assessed as recombinant human C-terminal His-tagged UGT1A8-mediated estriol-3-glucuronide formation at 200 uM after 15 to 60 mins by HPLC analysis in presence of UDPGA; settings: recombinant enzyme
T1 sequence (Q9HAW9 whole entry): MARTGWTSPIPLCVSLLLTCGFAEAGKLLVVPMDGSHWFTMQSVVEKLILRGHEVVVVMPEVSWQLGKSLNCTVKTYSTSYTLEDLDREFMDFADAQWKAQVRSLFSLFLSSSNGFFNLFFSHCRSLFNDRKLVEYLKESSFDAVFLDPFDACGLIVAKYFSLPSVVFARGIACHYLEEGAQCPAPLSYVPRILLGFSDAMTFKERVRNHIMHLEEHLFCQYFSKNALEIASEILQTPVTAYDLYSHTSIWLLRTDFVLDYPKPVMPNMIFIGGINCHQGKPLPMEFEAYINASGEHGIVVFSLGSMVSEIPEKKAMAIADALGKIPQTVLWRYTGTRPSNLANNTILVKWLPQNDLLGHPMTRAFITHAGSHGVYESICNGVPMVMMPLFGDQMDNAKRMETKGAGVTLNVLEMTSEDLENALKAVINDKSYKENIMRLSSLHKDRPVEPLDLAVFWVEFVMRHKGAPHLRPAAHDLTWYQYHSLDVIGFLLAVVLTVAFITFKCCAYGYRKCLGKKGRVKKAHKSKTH
How it was run: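 Screen at 200 µM substrate (DMSO, 10% final) with 5 or 50 µg UGT-enriched insect-cell membranes in 50 mM phosphate pH 7.4, 10 mM MgCl2, 5 mM UDPGA; 37°C, 15–60 min. Stopped with perchloric acid, then iced and centrifuged; glucuronides resolved by HPLC. Triplicates with no-UDPGA controls; ≤10% substrate consumed; rates normalized to relative UGT expression (UGT1A7 15.5, UGT1A8 1.4; UGT1A3 = 1.0).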

[2] = target: T1, UDP-glucuronosyltransferase 1A8; assay: Drug metabolism assessed as recombinant human C-terminal His-tagged UGT1A8-mediated estradiol-3-glucuronide formation at 200 uM after 15 to 60 mins by HPLC analysis in presence of UDPGA; settings: recombinant enzyme
How it was run: (§1)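 Screening at a single substrate concentration of 200 μM, in triplicate. The reaction used 5 or 50 µg of UGT-enriched insect cell membranes in 50 mM phosphate pH 7.4 with 10 mM MgCl₂ and 5 mM UDPGA, 10% final DMSO. Incubation was 15–60 min at 37°C. Perchloric acid stopped the reaction and supernatants were analysed by HPLC. Controls lacked UDPGA. Rates were normalized to relative UGT expression level.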

[3] = target: T2, UDP-glucuronosyltransferase 2A1 (Homo sapiens, UniProt P0DTE4); assay: Drug metabolism assessed as recombinant human C-terminal His-tagged UGT2A1-mediated 13-epiestradiol-3-glucuronide/13-epiestradiol-17-glucuronide formation at 200 uM after 15 to 60 mins by HPLC analysis in presence of UDPGA; settings: recombinant enzyme; how it was run: as §1
T2 sequence (P0DTE4 whole entry): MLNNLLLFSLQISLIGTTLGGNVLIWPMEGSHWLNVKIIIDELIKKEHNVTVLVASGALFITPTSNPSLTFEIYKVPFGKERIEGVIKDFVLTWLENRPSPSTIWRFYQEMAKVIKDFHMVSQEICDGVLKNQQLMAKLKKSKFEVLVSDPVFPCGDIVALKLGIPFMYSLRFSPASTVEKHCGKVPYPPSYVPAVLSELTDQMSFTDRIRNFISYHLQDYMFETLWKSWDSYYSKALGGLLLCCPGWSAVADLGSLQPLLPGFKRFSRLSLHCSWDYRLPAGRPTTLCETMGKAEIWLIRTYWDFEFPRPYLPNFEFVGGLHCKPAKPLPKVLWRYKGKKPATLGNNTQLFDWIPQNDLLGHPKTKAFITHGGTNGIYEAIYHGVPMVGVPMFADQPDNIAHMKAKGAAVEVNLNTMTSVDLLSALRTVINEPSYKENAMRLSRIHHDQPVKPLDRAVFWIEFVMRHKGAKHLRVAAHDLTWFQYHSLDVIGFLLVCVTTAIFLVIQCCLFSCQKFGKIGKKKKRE

[4] = Drug metabolism in human intestine microsomes assessed as 16-epiestriol-17-glucuronide formation after 15 to 60 mins by Michaelis-Menten equation analysis in presence of UDPGA
How it was run: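 Pooled human intestine microsomes (6 donors), 0.5 or 10 µg, with alamethicin at 5% of total protein. Incubated with 50 mM phosphate pH 7.4, 10 mM MgCl₂, 5 mM UDPGA and 10% DMSO for 15–60 min at 37°C. Each glucuronide regioisomer quantified by HPLC, in triplicate, with substrate consumption at or below 10%.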

[5] = target: T3, UDP-glucuronosyltransferase 1A10 (Homo sapiens, UniProt Q9HAW8); assay: Inhibition of recombinant human C-terminal His-tagged UGT1A10 after 15 to 60 mins by Michaelis-Menten equation analysis in presence of UDPGA
T3 sequence (Q9HAW8 whole entry): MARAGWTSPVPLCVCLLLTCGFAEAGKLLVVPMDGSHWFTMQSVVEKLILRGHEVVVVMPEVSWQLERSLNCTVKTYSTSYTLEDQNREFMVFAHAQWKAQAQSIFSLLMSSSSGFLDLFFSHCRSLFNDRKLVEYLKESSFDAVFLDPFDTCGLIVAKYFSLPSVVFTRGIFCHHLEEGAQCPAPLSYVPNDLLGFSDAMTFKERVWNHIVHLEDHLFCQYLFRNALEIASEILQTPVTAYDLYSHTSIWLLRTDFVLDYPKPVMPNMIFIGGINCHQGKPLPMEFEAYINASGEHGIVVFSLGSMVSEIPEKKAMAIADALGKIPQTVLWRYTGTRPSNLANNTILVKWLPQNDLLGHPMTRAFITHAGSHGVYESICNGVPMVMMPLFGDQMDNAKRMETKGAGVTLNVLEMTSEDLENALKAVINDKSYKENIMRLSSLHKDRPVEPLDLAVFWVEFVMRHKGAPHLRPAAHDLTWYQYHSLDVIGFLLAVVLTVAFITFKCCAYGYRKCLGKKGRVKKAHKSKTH
How it was run: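 Kinetics with His-tagged UGT-enriched insect-cell membranes (5 or 50 µg): aglycone 0.2–300 µM in 10% DMSO, 5 mM UDPGA, 10 mM MgCl₂, 50 mM phosphate pH 7.4, 15–60 min at 37°C. Substrate consumption kept at or below 10%. Glucuronides quantified by HPLC in triplicate, rates normalized to expression, and data fitted to Michaelis-Menten.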

For `C[C@]12CC[C@@H]3c4ccc(O)cc4CC[C@H]3[C@@H]1C[C@@H](O)[C@@H]2O` [ESTRIOL], the Drug metabolism [1] was “metabolite_detected”.
For `C[C@]12CC[C@@H]3c4ccc(O)cc4CC[C@H]3[C@@H]1CC[C@@H]2O` [ESTRADIOL], the Drug metabolism [2] was “metabolite_detected”.
For `C[C@@]12CC[C@@H]3c4ccc(O)cc4CC[C@H]3[C@@H]1CC[C@@H]2O`, the Drug metabolism [3] was “metabolite_detected”.
In the case of `C[C@]12CC[C@@H]3c4ccc(O)cc4CC[C@H]3[C@@H]1C[C@H](O)[C@@H]2O` [EPIESTRIOL], the Km [4] is reported as 1170 µM, the Vmax [4] is reported as 2324 pmol/min/mg and the Ki [5] is reported as 98.1 µM.
